Laboratory results published in ChEMBL document CHEMBL1149843, “Antimicrobial triterpenoids from Vladimiria muliensis” (2008).
In brackets after ≈: the same amount, converted by molar mass.

Key:
Type in all cases: functional
Escherichia coli = experiment: Antimicrobial activity against Escherichia coli by broth microdilution method
In short: (§1)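 Bacteria were grown on MH agar at 37 °C for 24 h, then diluted to about 1 × 10^7 CFU/mL. Compounds were dissolved in DMSO. MIC was determined by broth microdilution as the lowest concentration with no growth by turbidity, with MTT absorbance read at 570 nm. Duplicates, repeated three times.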

Candida albicans = experiment: Antimicrobial activity against Candida albicans by broth microdilution method
In short: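 C. albicans was grown on PDA agar at 28 °C for 48 h, then diluted to about 1 × 10^7 CFU/mL. Compounds were dissolved in DMSO. MIC was determined by broth microdilution as the lowest concentration with no growth by turbidity, with MTT absorbance read at 570 nm. Duplicates, repeated three times.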

Pseudomonas aeruginosa = experiment: Antimicrobial activity against Pseudomonas aeruginosa by broth microdilution method; in short: as §1
Enterococcus faecalis = experiment: Antimicrobial activity against Enterococcus faecalis by broth microdilution method; in short: as §1
Bacillus cereus = experiment: Antimicrobial activity against Bacillus cereus by broth microdilution method; in short: as §1
Staphylococcus aureus = experiment: Antimicrobial activity against Staphylococcus aureus by broth microdilution method; in short: as §1

C[C@H]1[C@H](C)CC[C@]2(C)CC[C@]3(C)C(=C[C@@H](O)[C@@H]4[C@@]5(C)CCC(=O)C(C)(C)[C@@H]5CC[C@]43C)[C@H]12
MIC (Escherichia coli): 70.4 µM (≈ 31 µg/mL)
MIC (Candida albicans): 70.4 µM (≈ 31 µg/mL)
MIC (Pseudomonas aeruginosa): 70.4 µM (≈ 31 µg/mL)
MIC (Enterococcus faecalis): 35.2 µM (≈ 15.5 µg/mL)
MIC (Bacillus cereus): 70.4 µM (≈ 31 µg/mL)
MIC (Staphylococcus aureus): 35.2 µM (≈ 15.5 µg/mL)

CO[C@@H]1C[C@@]2(C)[C@@H]3[C@@H](C)[C@H](C)CC[C@]3(C)CC[C@]2(C)C2=C1[C@@]1(C)CC[C@H](OC(C)=O)C(C)(C)[C@@H]1C[C@H]2O
MIC (Escherichia coli): 89.5 µM (≈ 46.1 µg/mL)
MIC (Candida albicans): 89.5 µM (≈ 46.1 µg/mL)
MIC (Pseudomonas aeruginosa): 44.7 µM (≈ 23 µg/mL)
MIC (Enterococcus faecalis): 89.5 µM (≈ 46.1 µg/mL)
MIC (Bacillus cereus): 179 µM (≈ 92.1 µg/mL)
MIC (Staphylococcus aureus): 89.5 µM (≈ 46.1 µg/mL)

C[C@H]1[C@H](C)CC[C@]2(C)CC=C3[C@](C)([C@H]12)[C@H]1O[C@H]1[C@@H]1[C@@]2(C)CC[C@H](O)C(C)(C)[C@@H]2CC[C@@]31C
MIC (Escherichia coli): 36.3 µM (≈ 16 µg/mL)
MIC (Candida albicans): 36.3 µM (≈ 16 µg/mL)
MIC (Pseudomonas aeruginosa): 36.3 µM (≈ 16 µg/mL)
MIC (Enterococcus faecalis): 36.3 µM (≈ 16 µg/mL)
MIC (Bacillus cereus): 72.7 µM (≈ 32 µg/mL)
MIC (Staphylococcus aureus): 72.7 µM (≈ 32 µg/mL)

C[C@@H]1CC[C@]2(C)CC[C@]3(C)[C@@](O)(CC[C@@H]4[C@@]5(C)CC[C@H](O)C(C)(C)[C@@H]5CC[C@]43C)[C@]2(O)[C@H]1C
MIC (Escherichia coli): 140 µM (≈ 64.5 µg/mL)
MIC (Candida albicans): 69.6 µM (≈ 32.1 µg/mL)
MIC (Pseudomonas aeruginosa): 140 µM (≈ 64.5 µg/mL)
MIC (Enterococcus faecalis): 50 µM (≈ 23 µg/mL)
MIC (Bacillus cereus): 140 µM (≈ 64.5 µg/mL)
MIC (Staphylococcus aureus): 69.6 µM (≈ 32.1 µg/mL)

C[C@H]1[C@H](C)CC[C@]2(C)CC[C@]3(C)C(=C[C@@H](O)[C@H]4[C@@]3(C)[C@H](O)C[C@@]35OO[C@@H](CC(=O)C3(C)C)[C@]45C)[C@H]12
MIC (Escherichia coli): 31.9 µM (≈ 15.5 µg/mL)
MIC (Candida albicans): 31.9 µM (≈ 15.5 µg/mL)
MIC (Pseudomonas aeruginosa): 31.9 µM (≈ 15.5 µg/mL)
MIC (Enterococcus faecalis): 31.9 µM (≈ 15.5 µg/mL)
MIC (Bacillus cereus): 63.8 µM (≈ 31.1 µg/mL)
MIC (Staphylococcus aureus): 14.9 µM (≈ 7.25 µg/mL)

CC1COc2c(N3CCN(C)CC3)c(F)cc3c(=O)c(C(=O)O)cn1c23 (stereo unspecified) [OFLOXACIN]
MIC (Escherichia coli): 0.43 µM (≈ 0.155 µg/mL)
MIC (Pseudomonas aeruginosa): 0.43 µM (≈ 0.155 µg/mL)
MIC (Enterococcus faecalis): 0.86 µM (≈ 0.311 µg/mL)
MIC (Bacillus cereus): 0.86 µM (≈ 0.311 µg/mL)
MIC (Staphylococcus aureus): 0.43 µM (≈ 0.155 µg/mL)

C[C@H]1[C@H](C)CC[C@]2(CO)CC[C@]3(C)C(=CC[C@@H]4[C@@]5(C)CC[C@H](O)C(C)(C)[C@@H]5CC[C@]43C)[C@H]12 [UVAOL]
MIC (Escherichia coli): 142 µM (≈ 63.1 µg/mL)
MIC (Candida albicans): 283 µM (≈ 125 µg/mL)
MIC (Pseudomonas aeruginosa): 283 µM (≈ 125 µg/mL)
MIC (Enterococcus faecalis): 142 µM (≈ 63.1 µg/mL)
MIC (Bacillus cereus): 283 µM (≈ 125 µg/mL)
MIC (Staphylococcus aureus): 70.1 µM (≈ 31 µg/mL)
